The source made the active and inactive calls. Bounds are passed on as bounds.

Data set [1] in a line: Selectivity ratio, ratio of inhibition of wild type TEL fused c-KIT (unknown origin) transfected in mouse BAF3 cells assessed as growth inhibition to inhibition of TEL fused c-KIT T670I mutant (unknown origin) transfected in mouse BAF3 cells assessed as growth inhibition. On the set-up: species or system Homo sapiens. The method in brief: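 IL-3 independent BaF3 cells stably expressing tel-c-KIT wt or tel-c-KIT T670I, grown in RPMI 1640 with 10% FBS, 2% L-glutamine, 37 °C, 5% CO2. Suspension cells at 1.5 to 5 × 10^4 cells/mL mixed with serial compound dilutions and incubated 72 h. Viability read by CCK-8 absorbance at 450 nm, normalized to DMSO; GI50 from curve fit. Selectivity is wt GI50 over T670I GI50.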

The test system of data set [2] is Mast/stem cell growth factor receptor Kit (Homo sapiens), P10721 [V559G]. The data set is described as follows: Inhibition of TEL fused c-KIT V559G mutant (unknown origin) transfected in mouse BAF3 cells assessed as growth inhibition after 72 hrs by CCK8 assay. In kind it is cell-based. The procedure, abridged: (§1)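 Tel-c-KIT-transformed BaF3 lines (IL-3 independent) kept in RPMI 1640 with 10% FBS, 2% L-glutamine and pen/strep. Cells at 1.5 to 5 × 10^4 cells/mL mixed with graded compound and incubated 72 h at 37 °C, 5% CO2. Viability by CCK-8 absorbance at 450 nm, normalized to DMSO. GI50 from dose–response fit.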
Sequence of Mast/stem cell growth factor receptor Kit (Homo sapiens), P10721 [V559G] (P10721 whole entry V559G, the tested form may be a part): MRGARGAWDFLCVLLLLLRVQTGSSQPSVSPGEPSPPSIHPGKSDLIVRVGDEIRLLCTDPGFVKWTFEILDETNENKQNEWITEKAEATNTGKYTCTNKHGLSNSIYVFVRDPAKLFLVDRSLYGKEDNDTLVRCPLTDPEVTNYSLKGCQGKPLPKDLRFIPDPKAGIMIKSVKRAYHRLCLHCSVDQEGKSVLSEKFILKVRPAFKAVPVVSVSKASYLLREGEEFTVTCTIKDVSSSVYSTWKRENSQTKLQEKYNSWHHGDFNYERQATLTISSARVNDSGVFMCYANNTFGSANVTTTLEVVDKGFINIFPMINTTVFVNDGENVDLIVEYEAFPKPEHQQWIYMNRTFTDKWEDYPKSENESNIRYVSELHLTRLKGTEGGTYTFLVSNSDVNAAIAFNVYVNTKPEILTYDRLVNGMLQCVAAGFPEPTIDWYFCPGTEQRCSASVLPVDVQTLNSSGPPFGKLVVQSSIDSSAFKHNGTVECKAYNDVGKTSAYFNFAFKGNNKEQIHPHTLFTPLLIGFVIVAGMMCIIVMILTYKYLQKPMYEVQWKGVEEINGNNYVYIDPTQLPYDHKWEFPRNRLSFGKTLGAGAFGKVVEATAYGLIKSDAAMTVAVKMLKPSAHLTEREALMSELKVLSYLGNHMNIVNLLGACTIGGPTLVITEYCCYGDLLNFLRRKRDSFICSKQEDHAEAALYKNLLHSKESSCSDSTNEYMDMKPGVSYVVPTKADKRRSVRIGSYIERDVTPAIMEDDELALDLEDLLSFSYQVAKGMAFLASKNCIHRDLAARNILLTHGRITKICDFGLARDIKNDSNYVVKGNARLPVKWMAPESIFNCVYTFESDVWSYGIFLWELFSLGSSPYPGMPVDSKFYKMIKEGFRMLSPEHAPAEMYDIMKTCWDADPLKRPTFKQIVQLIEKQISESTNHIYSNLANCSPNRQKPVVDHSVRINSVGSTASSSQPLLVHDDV
For orientation: Formazan colour is commonly taken as a measure of viable cells.

The subject of data set [3] is Mast/stem cell growth factor receptor Kit (Homo sapiens), P10721 [L576P]. The data set is described as follows: Inhibition of TEL fused c-KIT L576P mutant (unknown origin) transfected in mouse BAF3 cells assessed as growth inhibition after 72 hrs by CCK8 assay. In kind it is cell-based. The method in brief:
as §1

Data set [4] deals with Mast/stem cell growth factor receptor Kit (Homo sapiens), P10721 [V559D,V654A]. The data set is described as follows: Inhibition of TEL fused c-KIT V654A/V559D double mutant (unknown origin) transfected in mouse BAF3 cells assessed as growth inhibition after 72 hrs by CCK8 assay. The class given is cell-based. The method in brief:
as §1

The test system of data set [5] is Mast/stem cell growth factor receptor Kit (Homo sapiens), P10721 [D820E]. The data set is described as follows: Inhibition of TEL fused c-KIT D820E mutant (unknown origin) transfected in mouse BAF3 cells assessed as growth inhibition after 72 hrs by CCK8 assay. The class given is cell-based. The method in brief:
as §1

The target in data set [6] is Mast/stem cell growth factor receptor Kit (Homo sapiens, UniProt P10721). Briefly: Inhibition of TEL fused wild type c-KIT (unknown origin) transfected in mouse BaF3 cells assessed as reduction in phosphorylation at Y703 residue after 2 hrs by Western blot analysis. The class given is cell-based. On the technique in general: A western blot detects proteins with antibodies after separation by electrophoresis.
Sequence of Mast/stem cell growth factor receptor Kit (Homo sapiens, UniProt P10721) (P10721 whole entry, the tested form may be a part): as the sequence (P10721 whole entry V559G, the tested form may be a part) above, with G559V counted along it

A further data set is filed under the species Homo sapiens. Briefly: Selectivity ratio, ratio of IC50 for wild-type His-tagged c-KIT (unknown origin) expressed in baculovirus infected sf9 cells to IC50 for His-tagged c-KIT T670I mutant (544 to 935 residues) (unknown origin) expressed in baculovirus infected sf9 cells. The method in brief: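 Purified protein: His-tagged c-KIT wt or T670I, residues 544−935, expressed in baculovirus-infected SF9 cells. Purified by Ni-NTA then Superdex-200. Enzyme (wt 20 ng/µL, T670I 15 ng/µL) preincubated with inhibitor 60 min at room temperature. Then ATP/substrate added (50 µM ATP) and run 1 h at 37 °C. ADP-Glo luminescence read-out; IC50 from fitted dose–response curves.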

Data set [7] deals with Mast/stem cell growth factor receptor Kit (Homo sapiens, UniProt P10721, T670I). Briefly: Inhibition of TEL fused wild type c-KIT T670I mutant (unknown origin) transfected in mouse BaF3 cells assessed as reduction in phosphorylation at Y719 residue after 2 hrs by Western blot analysis. In kind it is cell-based.
Sequence of Mast/stem cell growth factor receptor Kit (Homo sapiens, UniProt P10721, T670I) (P10721 26-976 T670I limits assumed): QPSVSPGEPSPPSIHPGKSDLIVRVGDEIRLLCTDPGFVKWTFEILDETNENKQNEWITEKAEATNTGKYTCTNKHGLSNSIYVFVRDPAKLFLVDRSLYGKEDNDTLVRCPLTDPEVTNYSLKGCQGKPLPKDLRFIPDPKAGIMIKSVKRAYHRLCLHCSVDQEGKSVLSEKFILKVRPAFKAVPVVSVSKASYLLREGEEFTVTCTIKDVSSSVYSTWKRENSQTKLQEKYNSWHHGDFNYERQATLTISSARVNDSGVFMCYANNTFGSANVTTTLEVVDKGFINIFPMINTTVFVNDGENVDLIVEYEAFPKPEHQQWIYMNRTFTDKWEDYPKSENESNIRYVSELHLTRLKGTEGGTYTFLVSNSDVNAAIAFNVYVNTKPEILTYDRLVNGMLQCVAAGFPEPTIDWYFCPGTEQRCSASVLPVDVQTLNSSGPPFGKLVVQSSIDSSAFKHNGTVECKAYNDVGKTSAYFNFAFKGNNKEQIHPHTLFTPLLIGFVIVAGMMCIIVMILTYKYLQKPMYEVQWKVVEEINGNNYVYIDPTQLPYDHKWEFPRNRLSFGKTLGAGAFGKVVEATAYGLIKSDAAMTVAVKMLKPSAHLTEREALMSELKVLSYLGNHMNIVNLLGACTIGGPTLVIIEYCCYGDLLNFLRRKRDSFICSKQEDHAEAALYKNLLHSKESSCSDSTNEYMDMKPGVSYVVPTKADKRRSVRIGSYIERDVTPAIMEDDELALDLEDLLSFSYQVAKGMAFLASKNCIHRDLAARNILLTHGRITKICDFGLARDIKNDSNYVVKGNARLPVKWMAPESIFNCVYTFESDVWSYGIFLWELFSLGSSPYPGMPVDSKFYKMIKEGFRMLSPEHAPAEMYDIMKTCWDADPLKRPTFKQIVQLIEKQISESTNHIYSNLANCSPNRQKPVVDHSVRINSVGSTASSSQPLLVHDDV
In data set [8] the target is Macrophage colony-stimulating factor 1 receptor (Homo sapiens, UniProt P07333). Briefly: Inhibition of wild-type human partial length CSF1R (I564 to S939 residues) expressed in bacterial expression system after 1 hr by Z-LYTE assay.
Sequence of Macrophage colony-stimulating factor 1 receptor (P07333 whole entry, the tested form may be a part): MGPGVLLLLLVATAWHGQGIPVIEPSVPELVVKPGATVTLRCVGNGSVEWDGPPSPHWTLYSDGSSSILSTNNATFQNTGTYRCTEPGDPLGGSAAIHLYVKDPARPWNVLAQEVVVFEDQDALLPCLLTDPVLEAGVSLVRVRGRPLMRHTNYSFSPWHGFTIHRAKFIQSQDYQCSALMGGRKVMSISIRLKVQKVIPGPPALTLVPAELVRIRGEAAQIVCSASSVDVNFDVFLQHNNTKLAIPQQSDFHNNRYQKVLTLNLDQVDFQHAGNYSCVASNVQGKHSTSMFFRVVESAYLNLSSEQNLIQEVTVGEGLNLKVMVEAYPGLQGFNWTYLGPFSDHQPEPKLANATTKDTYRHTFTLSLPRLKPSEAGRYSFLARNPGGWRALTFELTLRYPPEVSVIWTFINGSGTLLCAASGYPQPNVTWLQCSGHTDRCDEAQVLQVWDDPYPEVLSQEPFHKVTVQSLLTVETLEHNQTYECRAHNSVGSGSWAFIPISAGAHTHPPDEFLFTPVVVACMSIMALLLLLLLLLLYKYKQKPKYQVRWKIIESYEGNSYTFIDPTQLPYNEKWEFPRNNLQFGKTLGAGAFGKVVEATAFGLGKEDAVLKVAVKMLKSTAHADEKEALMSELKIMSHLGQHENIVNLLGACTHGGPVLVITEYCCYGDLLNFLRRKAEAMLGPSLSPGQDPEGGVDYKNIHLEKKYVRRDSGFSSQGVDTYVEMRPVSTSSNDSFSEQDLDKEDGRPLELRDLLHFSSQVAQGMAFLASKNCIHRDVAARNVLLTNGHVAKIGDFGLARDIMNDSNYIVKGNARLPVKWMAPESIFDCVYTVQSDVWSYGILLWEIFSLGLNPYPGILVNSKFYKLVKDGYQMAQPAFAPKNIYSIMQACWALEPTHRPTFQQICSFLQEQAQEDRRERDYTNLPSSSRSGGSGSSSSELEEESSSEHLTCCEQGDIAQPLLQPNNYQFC
In data set [9] the test system is Mast/stem cell growth factor receptor Kit (Homo sapiens), P10721 [UNDEFINED MUTATION]. The data set is described as follows: Inhibition of c-KIT 560 to 578 deletion/T670I double mutant in human GISTT1 cells assessed as reduction in STAT3 phosphorylation after 1 hr by Western blot analysis. The class given is cell-based. The method in brief:
(§2)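 Serial compound dilutions applied for 1 h to GIST-T1, GIST-T1-T670I (CRISPR/Cas9 T670I knock-in, clone confirmed by Sanger sequencing) or GIST-5R cells in DMEM with 10% FBS. Cells then lysed and phospho-proteins detected by standard Western blotting.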

For data set [10] the test system is unchanged. Briefly: Inhibition of c-KIT 560 to 578 deletion/T670I double mutant in human GIST5R cells assessed as reduction in STAT3 phosphorylation after 1 hr by Western blot analysis. The class given is cell-based. The procedure, abridged:
as §2

A short description of data set [11]: Oral bioavailability in Sprague-Dawley rat at 10 mg/kg measured after 5 to 720 mins by LC-tandem mass spectrometry analysis. The class given is ADME, organism-based. The note with it: in vivo. The method in brief:
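Male Sprague–Dawley rats (190-210 g), fasted 12 h, given 1 mg/kg i.v. or 10 mg/kg p.o. in DMSO/5% glucose water (1:9). Blood sampled at 2–720 min (i.v.) or 5–720 min (p.o.). Plasma proteins precipitated with methanol using caffeine internal standard, then LC-MS/MS. Noncompartmental analysis; F = AUC0-∞ ratio corrected for dose; triplicate ±SD.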

A short description of data set [12]: Half-life in mouse at 1 mg/kg, iv measured after 2 to 720 mins by LC-tandem mass spectrometry analysis. The note with it: in vivo. The class given is ADME, organism-based. The procedure, abridged: (§3)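 Mice dosed 1 mg/kg i.v. or 10 mg/kg p.o.; plasma drug levels by LC-MS/MS, parameters by noncompartmental analysis; values not from triplicate testing.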
Data set [13] is described as follows: MRT (0 to infinity) in mouse at 1 mg/kg, iv measured after 2 to 720 mins by LC-tandem mass spectrometry analysis. The class given is ADME, organism-based. The note with it: in vivo.
A short description of data set [14]: AUC (0 to t) in mouse at 10 mg/kg, po measured after 5 to 720 mins by LC-tandem mass spectrometry analysis. The class given is ADME, organism-based. The note with it: in vivo. The method in brief:
as §3

The nature of data set [15]: Half-life in mouse at 10 mg/kg, po measured after 5 to 720 mins by LC-tandem mass spectrometry analysis. The class given is ADME, organism-based. To be noted: in vivo. The method in brief: as §3
Another data set has as its system Mus musculus. The data set is described as follows: Inhibition of c-KIT phosphorylation at Y719 residue in tumor of human GIST5R cells xenografted in nude mouse at 100 mg/kg, po administered as single dose and measured after 2 hrs. The class given is functional, organism-based. The method in brief: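 Female nu/nu mice bearing subcutaneous GIST-5R xenografts (cells in Matrigel, right flank) given one oral gavage dose of 100 mg/kg in HKI suspension (0.5% methocellulose/0.4% Tween80 in ddH2O). Tumors collected over a 2 h time course; p-c-KIT, p-ERK and p-AKT assessed by Western blot; plasma drug levels monitored in parallel.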
(In xenograft studies the graft and the host belong to different species.)

The nature of data set [16]: Antitumor activity against human GIST5R cells xenografted in nude mouse assessed as tumor weight at 50 mg/kg, po administered […] via gavage for 28 days (reference value: 0.59g). The class given is functional. The method in brief:
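Female nu/nu mice (5 weeks old) given subcutaneous right-flank GIST-5R cells in Matrigel. Dosing began at tumors of 200-400 mm3; randomized, 4 mice per group. Daily oral dosing (QD) at 25, 50 or 100 mg/kg in 0.5% methylcellulose/0.4% Tween80, or vehicle alone, for 28 days. Body weight and tumor volume, (W²×L)/2, measured daily; mean±SEM.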

Sequence of Mast/stem cell growth factor receptor Kit (Homo sapiens), P10721 [UNDEFINED MUTATION] (P10721 whole entry, looked up, stated change not applied): as the sequence (P10721 whole entry V559G, the tested form may be a part) above, with G559V counted along it
Sequence of Mast/stem cell growth factor receptor Kit (Homo sapiens), P10721 [L576P] (P10721 whole entry L576P, the tested form may be a part): as the sequence (P10721 whole entry V559G, the tested form may be a part) above, with G559V, L576P counted along it
Sequence of Mast/stem cell growth factor receptor Kit (Homo sapiens), P10721 [V559D,V654A] (P10721 whole entry V559D/V654A, the tested form may be a part): as the sequence (P10721 whole entry V559G, the tested form may be a part) above, with G559D, V654A counted along it
Sequence of Mast/stem cell growth factor receptor Kit (Homo sapiens), P10721 [D820E] (P10721 whole entry D820E, the tested form may be a part): as the sequence (P10721 whole entry V559G, the tested form may be a part) above, with G559V, D820E counted along it

Take `O=C(CC(=O)Nc1ccc2c(/C=C/c3ccccn3)n[nH]c2c1)Nc1cccc(F)c1`: the RatioGI50 in data set [1] is on record as 26. Also, the 50% growth inhibitory concentration (GI50) (commonly the concentration at which growth is held to half of that of the control) was determined as 26 nM in data set [2], 157 nM in [3], 265 nM in data set [4] and 868 nM in [5]. Moreover, the figures for the EC50 in [6] and in data set [7] were > 1000 nM and 750 nM, respectively. Moreover, the Ratio IC50 in the data set filed under Homo sapiens is 12. The IC50 (as a rule, the concentration at which inhibition is half-maximal) in [8] lay in the range of 14.2 to 14.3 nM. Besides, the inhibition entry in [9] and in [10] was “Dose-dependent effect” each time. Besides, the bioavailability – broadly, dose-corrected exposure relative to a reference, in per cent – in data set [11] was determined as 27.5%. Besides, the half-life (as a rule, the time needed for the level to fall by half in the phase considered) was 4.9 h in [12] and 1.6 h in data set [15]. Moreover, the MRT inf (as a rule, a mean duration of stay, worked out from the concentration-time curve) in [13] was found to be 0.4 h. Moreover, the AUC(0-t) (in general, the area under the concentration-time curve up to a stated or last time point) in data set [14] amounted to 1470 ng·h/mL. For the same molecule, in the data set on Mus musculus, the inhibition entry was “inactive”. Besides, in data set [16], the Activity was 0.25 g.
